Consider six compounds from ChEMBL document CHEMBL1152403, “Synthesis and evaluation of new endomorphin analogues modified at the Pro(2) residue” (Bioorg Med Chem Lett, 2009).

pIC50, pKi: −log10 of the molar value. Where a SMILES comes first, the peptide text is derived from it. [ ]: non-standard residue; d: D form. Dha = C=C(N)C(=O)O

The species named for one test is Rattus norvegicus. Briefly: Selectivity ratio of Ki for delta opioid receptor in rat brain membrane to Ki for mu opioid receptor in rat brain membrane. The test is classed as cell membranes.
In test [1] the target is Delta-type opioid receptor (Rattus norvegicus, UniProt P33533). In words: Displacement of [3H][…] from delta opioid receptor in rat brain membrane by liquid scintillation counting. In kind it is cell membranes.
Sequence of Delta-type opioid receptor (Rattus norvegicus, UniProt P33533) (P33533 whole entry): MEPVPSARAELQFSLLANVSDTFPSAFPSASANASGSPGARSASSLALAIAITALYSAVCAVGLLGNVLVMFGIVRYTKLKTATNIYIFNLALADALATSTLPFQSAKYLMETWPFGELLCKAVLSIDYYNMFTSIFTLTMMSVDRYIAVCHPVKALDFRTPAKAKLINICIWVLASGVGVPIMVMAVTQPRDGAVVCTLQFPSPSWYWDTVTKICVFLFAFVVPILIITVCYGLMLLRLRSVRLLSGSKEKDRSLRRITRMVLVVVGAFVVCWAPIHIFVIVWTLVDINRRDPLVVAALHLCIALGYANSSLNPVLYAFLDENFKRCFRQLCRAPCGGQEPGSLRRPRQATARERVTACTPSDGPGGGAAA
The target in test [2] is Mu-type opioid receptor (Rattus norvegicus, UniProt P33535). Briefly: Displacement of [3H]DAMGO from mu opioid receptor in rat brain membrane by liquid scintillation counting. The test is classed as cell membranes.
Sequence of Mu-type opioid receptor (Rattus norvegicus, UniProt P33535) (P33535 whole entry): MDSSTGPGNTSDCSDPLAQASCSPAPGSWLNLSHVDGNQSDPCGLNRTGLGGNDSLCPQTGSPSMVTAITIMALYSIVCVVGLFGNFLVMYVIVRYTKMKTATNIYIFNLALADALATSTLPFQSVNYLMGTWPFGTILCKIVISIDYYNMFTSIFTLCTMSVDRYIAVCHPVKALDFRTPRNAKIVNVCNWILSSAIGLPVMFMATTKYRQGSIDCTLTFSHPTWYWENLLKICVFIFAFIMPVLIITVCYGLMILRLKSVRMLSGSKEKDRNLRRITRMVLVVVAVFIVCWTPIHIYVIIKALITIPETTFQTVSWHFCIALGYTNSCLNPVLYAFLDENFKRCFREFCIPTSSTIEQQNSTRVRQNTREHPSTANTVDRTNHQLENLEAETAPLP
The target of test [3] is Delta-type opioid receptor (Mus musculus) (UniProt P32300). In words: Agonist activity at delta opioid receptor in mouse vas deference assessed as inhibition of electrically-stimulated contraction at 1 uM. In kind it is functional.
Sequence of Delta-type opioid receptor (Mus musculus) (P32300 whole entry): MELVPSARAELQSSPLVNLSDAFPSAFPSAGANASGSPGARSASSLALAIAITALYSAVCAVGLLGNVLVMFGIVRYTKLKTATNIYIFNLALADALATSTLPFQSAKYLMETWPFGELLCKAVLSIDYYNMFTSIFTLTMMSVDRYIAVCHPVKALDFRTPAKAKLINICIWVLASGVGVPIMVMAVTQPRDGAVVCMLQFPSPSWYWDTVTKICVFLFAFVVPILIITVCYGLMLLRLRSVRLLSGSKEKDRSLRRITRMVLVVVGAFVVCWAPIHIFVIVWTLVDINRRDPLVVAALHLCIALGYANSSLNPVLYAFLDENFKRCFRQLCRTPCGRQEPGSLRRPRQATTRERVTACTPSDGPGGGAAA
Test [4] concerns the target Mu-type opioid receptor (Cavia porcellus, UniProt P97266). In words: Agonist activity at mu opioid receptor in guinea pig ileum assessed as inhibition of electrically-stimulated contraction. In kind it is functional, tissue-based. The method in brief:
(§1)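 Isolated-tissue bioassay of inhibition of electrically evoked contraction (MVD for δ, GPI/LMMP for μ). IC50 is the mean of at least four experiments. IC50, relative potency and standard errors were obtained by fitting the data to the Hill equation by computerized non-linear least squares.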

The target of test [5] is Delta-type opioid receptor (Mus musculus, UniProt P32300). Briefly: Agonist activity at delta opioid receptor in mouse vas deference assessed as inhibition of electrically-stimulated contraction. The test is classed as functional. The method, boiled down: as §1
Sequence of Delta-type opioid receptor (Mus musculus, UniProt P32300) (P32300 whole entry): as above

Sequence of Mu-type opioid receptor (Cavia porcellus, UniProt P97266) (P97266 whole entry): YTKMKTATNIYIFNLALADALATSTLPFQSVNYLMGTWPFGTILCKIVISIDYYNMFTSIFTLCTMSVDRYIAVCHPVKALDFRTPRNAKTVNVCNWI

Regarding `NC(=O)[C@H](Cc1ccccc1)NC(=O)[C@H](Cc1c[nH]c2ccccc12)NC(=O)C1CN(C(=O)[C@@H](N)Cc2ccc(O)cc2)C1`, the Ratio Ki in the test listed under Rattus norvegicus came to 1.2. Also, the pKi in test [1] was 7.40; at Mu-type opioid receptor [2], 7.47.
The corresponding values for `NC(=O)[C@H](Cc1ccccc1)NC(=O)[C@H](Cc1ccccc1)NC(=O)[C@@H]1CCN1C(=O)[C@@H](N)Cc1ccc(O)cc1` are 920, 5.29 and 8.25.
`NC(=O)[C@H](Cc1ccccc1)NC(=O)[C@H](Cc1ccccc1)NC(=O)C1CN(C(=O)[C@@H](N)Cc2ccc(O)cc2)C1`: in the test listed under Rattus norvegicus, the Ratio Ki came out at 32. Further, the inhibition in test [3] was 13%. Further, the negative-log Ki (pKi) was 5.16 in test [1] and 6.68 at Mu-type opioid receptor [2].
Turning to `C=C(NC(=O)[C@@H](N)Cc1ccc(O)cc1)C(=O)N[C@@H](Cc1ccccc1)C(=O)N[C@@H](Cc1ccccc1)C(N)=O` (H-Y[Dha]FF-NH2), the Ratio Ki in the test filed under Rattus norvegicus is 21. Further, the pKi is 6.15 in test [1] and 7.47 on Mu-type opioid receptor [2].
As for `NC(=O)[C@H](Cc1ccccc1)NC(=O)[C@H](Cc1ccccc1)NC(=O)[C@@H]1C=CCN1C(=O)[C@@H](N)Cc1ccc(O)cc1`, the pIC50 was 4.85 on Mu-type opioid receptor [4] and 4.15 in test [5]. The compound also showed a pKi on Mu-type opioid receptor [2] of 8.19.
In the case of `NC(=O)[C@H](Cc1ccccc1)NC(=O)[C@H](Cc1c[nH]c2ccccc12)NC(=O)[C@@H]1CCN1C(=O)[C@@H](N)Cc1ccc(O)cc1`, the Ratio Ki in the test filed under Rattus norvegicus is 1500. Also, the results for the pKi (in test [1]; at Mu-type opioid receptor [2]) were 5.46 and 8.64, respectively.
